From PubChem BioAssay AID439 (The Scripps Research Institute Molecular Screening Center, 2006)
Calls of active or inactive are those of the source.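 How the source made its calls: active means compounds with EC50 at or below 10 micromolar; inactive means EC50 above 10 micromolar.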

Biological target: Sphingosine 1-phosphate receptor 3 (Homo sapiens) (UniProt Q99500)
Assay: S1P3 receptor activation, EC50 – cell-based, NFAT-BLA reporter, dose response (AID 439)
Conditions: S1P3 NFAT-beta-lactamase reporter cells, FRET ratio
Method in brief: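 Material: CHO cells with human S1P3 and NFAT-BLA reporter; Times: 4 h compound exposure at 37 °C; Technique: BLA FRET emission ratio, 460 and 535 nm; Replication: triplicate; Dosing: 10-point threefold dilution series, from 10 mM DMSO stocks.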

Sequence of Sphingosine 1-phosphate receptor 3 (Homo sapiens) (Q99500 whole entry, looked up): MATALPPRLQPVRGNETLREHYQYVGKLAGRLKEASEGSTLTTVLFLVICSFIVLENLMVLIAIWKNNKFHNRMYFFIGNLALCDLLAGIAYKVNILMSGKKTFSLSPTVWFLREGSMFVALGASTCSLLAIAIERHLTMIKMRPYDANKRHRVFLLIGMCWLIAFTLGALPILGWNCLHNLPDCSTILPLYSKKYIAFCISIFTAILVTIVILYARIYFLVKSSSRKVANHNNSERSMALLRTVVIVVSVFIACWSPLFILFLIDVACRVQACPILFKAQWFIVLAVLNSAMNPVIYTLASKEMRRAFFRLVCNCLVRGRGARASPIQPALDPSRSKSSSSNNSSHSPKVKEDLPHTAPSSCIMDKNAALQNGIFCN

With `CCOC(=O)C1=C(N)OC2=C(C(=O)CCC2)C1c1ccccc1OCC` (stereo unspecified) the EC50 was “inactive”.
